Molecules are shown by their SMILES. Several values for one entry are separate records, joined by “and”; a condition that tells them apart may be missing. Identical values can stand only once. Like-named read-outs stand apart in the source and are kept apart here. Marks after values point to notes of the source that are not given here.

The term IC50 denotes the concentration at which inhibition is half-maximal. Usually solubility stands for how much of the substance goes into solution per volume.

For data set [1], the system named is HeLa cells. Nature of the data set: Lactate transport experiments. Type of data set: cell-based, Human. The settings on record: for Extra- and intracellular lactate levels in the presence of Syro compared with Syro alone: 3.9 μM compound, Syro 10 μM 1 h pre-treatment, 60 and 120 min. An outline of the steps: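 HeLa cells were seeded at 10^5 cells/mL and left overnight, then treated 60 and 120 min; test compounds were at 3.9 µM, with DMSO as control. Medium was kept for extracellular lactate. Cells were washed, permeabilised 5 min with 0.2 M HCl in PBS, and neutralised with 1 M Tris base. Extracts were mixed 1:1 with Lactate-Glo reagent, and luminescence was read after 1 h against a standard curve. Values were normalised to BCA protein after 2% SDS lysis.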

Data set [2] relates to HeLa. Nature of the data set: MTT cell viability assay. The settings on record: 24 h; for IC25 HeLa / IC75 HeLa: mean ± SD; for IC50: Homo sapiens, HeLa, read-out: IC50 HeLa. Type of data set: cell-based, Human. An outline of the steps: (§1)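 Cells were seeded at 10^4/well and left overnight, then exposed 24 h to 0.8–100 µmol/L test compound, with DMSO as control. MTT (5 mg/mL) was added for 2 h at 37 °C; formazan was dissolved in DMSO and read at 570 nm. IC25/50/75 came from viability curves, triplicate wells, ≥3 independent experiments, mean ± SD. Media: HeLa and CAL27 DMEM/10% FBS; MCF7 DMEM/F12/10% FBS plus insulin; MCF10A DMEM/F12/5% horse serum plus insulin.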

The conditions of data set [3]: deprotonated form, calculated; cited from earlier work.
Data set [4] relates to MCF10A. The experiment in a line: MTT cell viability assay. Type of data set: cell-based, Human. The settings on record: 24 h; for IC25 MCF10A / IC75 MCF10A: mean ± SD; for IC50: Homo sapiens, MCF-10A, read-out: IC50 MCF10A. In short, it runs like this:
as §1

Data set [5] relates to CAL27. Nature of the data set: MTT cell viability assay. The settings on record: for IC25 CAL27 / IC75 CAL27: 24 h, mean ± SD; for IC50: Homo sapiens, CAL-27, 24 h, read-out: IC50 CAL27. Type of data set: cell-based, Human. An outline of the steps: as §1
For data set [6] the following is noted: read-out: EC50 Cl^−/HCO3^−; chloride efflux at 300 s, POPC vesicles; cited from earlier work.
The subject of data set [7] is MCF7. The experiment in a line: MTT cell viability assay. Type of data set: cell-based, Human. The settings on record: for IC25 MCF7 / IC75 MCF7: 24 h, mean ± SD; for IC50: Homo sapiens, MCF7, 24 h, read-out: IC50 MCF7. An outline of the steps: as §1
The conditions of data set [8]: read-out: EC50 Cl^−/NO3^−; chloride efflux at 300 s, POPC vesicles; cited from earlier work.
In data set [9] the test system is HeLa, MCF7, CAL27 and MCF10A cell lines. Nature of the data set: MTT cell viability assay, summary among cell lines. Type of data set: cell-based. The settings on record: Homo sapiens, 24 h, read-out: IC50 values among different cell lines. In short, it runs like this: as §1
Data set [10] in a line: 13C NMR lactate transport assay. Type of data set: biochemical. The settings on record: 1% mol carrier to lipid, 50 mM NaCl, 0.5 mM MnCl2. In short, it runs like this: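 POPC vesicles loaded with 13C-carboxyl-labelled sodium L-lactate (200 mM NaLac, 20 mM NaH2PO4, pH 7.2), then dialysed against 150 mM Na2SO4, 20 mM NaH2PO4, pH 7.2 to remove unencapsulated lactate. 13C NMR spectra were taken after the NaCl pulse with the test compound, then after MnCl2, which affects only extravesicular lactate signals.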

Data set [11] has as its system HeLa cells. The experiment in a line: Combination therapy of 1 and CisPt. Type of data set: cell-based, Human.
Data set [12] is described as follows: Solubility in DMSO-d6 when preparing NMR solutions. The settings on record: DMSO-d6, 25 °C, organic solvent or mixture. Type of data set: physicochemical.
The nature of data set [13]: ISE chloride efflux assay, Cl−/NO3− exchange. Type of data set: biochemical. The settings on record: read-out: EC50 Cl^−/NO3^−; chloride efflux at 300 s, 0.5 mM POPC, pH 7.2. An outline of the steps: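 POPC vesicles (200 nm) held 489 mM NaCl, 5 mM NaH2PO4, pH 7.2, and were dialysed into and dispersed in 489 mM NaNO3, 5 mM NaH2PO4, pH 7.2; final lipid 0.5 mM. Test compound in DMSO was added at t = 0, with DMSO as blank. Chloride release was followed by chloride-selective electrode for 300 s, then Triton-X lysis set 100% release. EC50 and Hill coefficient were derived.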

Turning to `CCOC(=O)Oc1c(OC)cc(C(=O)O[C@@H]2C[C@@H]3CN4CCc5c([nH]c6cc(OC)ccc56)[C@H]4C[C@@H]3[C@H](C(=O)OC)[C@H]2OC)cc1OC` [Syro, Syrosingopine, reference compound], in [1] (Syro alone 10 μM, 60 and 120 min (p < 0.0001)), the “Intracellular lactate levels compared to DMSO” value was “significantly higher than DMSO”.

Consider `COc1cc(-c2cn(-c3ccc(Cl)cc3)nn2)[nH]c1/C=N/C1CCCCC1.Cl` [Compound 6, (E)-N-((5-(1-(4-Chlorophenyl)-1H-1,2,3-triazol-4-yl)-3-methoxy-1H-pyrrol-2-yl)methylene)cyclohexanaminium chloride], for which, in [2], the “IC25 HeLa” value was 6.09 ± 0.09 µM, the “IC75 HeLa” value turned out to be 6.54 ± 0.02 µM and the IC50 came to 6.31 ± 0.06 µM. The LogP in data set [3] was 4.22 ^c. For the same compound, in data set [4], the “IC25 MCF10A” value is 3.49 ± 0.22 µM, the “IC75 MCF10A” value worked out at 6.12 ± 1.56 µM and the IC50 amounted to 4.61 ± 0.15 µM. In addition, in data set [5], the “IC25 CAL27” value is 6.58 ± 2.98 µM, the “IC75 CAL27” value came to 8.44 ± 2.59 µM and the IC50 is 7.41 ± 2.77 µM. For the same compound, the EC50 in data set [6] was 0.13 ± 0.007 µM. In addition, in [7], the “IC25 MCF7” value worked out at 9.05 ± 1.13 µM, the “IC75 MCF7” value amounted to 14.53 ± 1.23 µM and the IC50 was 11.5 ± 1.19 µM. For the same compound, the EC50 in data set [8] is 0.0326 ± 0.0008 µM. The IC50 in data set [9] lay within 4.6 to 25.4 µM.

`COc1cc(-c2cn(CCO)nn2)[nH]c1/C=N/CCO.Cl` [Compound 4, (E)-2-hydroxy-N-((5-(1-(2-hydroxyethyl)-1H-1,2,3-triazol-4-yl)-3-methoxy-1H-pyrrol-2-yl)methylene)ethan-1-aminium chloride]: in [2], the “IC25 HeLa” value was above 100 µM, the “IC75 HeLa” value is above 100 µM and the IC50 is above 100 µM. Moreover, in [1], the “Extra- and intracellular lactate levels in the presence of Syro compared with Syro alone” value was “no significant differences”. Also, in data set [4], the “IC25 MCF10A” value stood at 98.64 ± 0.94 µM, the “IC75 MCF10A” value is above 100 µM and the concentration for half-maximal inhibition (IC50) was above 100 µM. Further, in data set [5], the “IC25 CAL27” value was found to be 60.97 ± 5.40 µM, the “IC75 CAL27” value is above 100 µM and the IC50 was 82.1 ± 2.88 µM. Besides, in data set [10], the “Lactate efflux from vesicles seen by 13C NMR after NaCl pulse and MnCl2” value is listed as “no changes”. For the same compound, in data set [7], the “IC25 MCF7” value is above 100 µM, the “IC75 MCF7” value is above 100 µM and the IC50 is above 100 µM. In [9], the IC50 was above 82 µM.

Turning to `COc1cc(-c2cn(-c3ccc(C(C)(C)C)cc3)nn2)[nH]c1/C=N/C12CC3CC(CC(C3)C1)C2.Cl` [Compound 1, N-((E)-(5-(1-(4-(tert-butyl)phenyl)-1H-1,2,3-triazol-4-yl)-3-methoxy-1H-pyrrol-2-yl)methylene)adamantan-1-aminium chloride], in data set [2], the “IC25 HeLa” value was 2.85 ± 0.16 µM; the “IC75 HeLa” value was 3.9 µM and 3.95 ± 0.26 µM; the IC50 is 3.36 ± 0.19 µM. In addition, the “Effect of combination therapy with CisPt on cell viability” value in data set [11] (1 at IC10, IC25, IC50, IC75 for 24 h, then CisPt 24 h, all doses of 1) is given as “higher compared with respective monotherapy of CisPt”. In [11] (higher doses of both 1 and CisPt), the “Type of interaction with CisPt (Combination Index)” value was “moderate synergic effect”. Further, in data set [11] (majority of the dose combinations tested), the “Type of interaction with CisPt (Combination Index)” value is on record as “additive effect”. For the same compound, the solubility in data set [12] is below 50 mM. For the same compound, the EC50 in [13] is 0.0037 ± 0.0004 µM. Moreover, in data set [4], the “IC25 MCF10A” value was found to be 5.36 ± 1.09 µM, the “IC75 MCF10A” value came out at 11.22 ± 3.94 µM and the IC50 amounted to 7.66 ± 1.86 µM. Moreover, in data set [5], the “IC25 CAL27” value was 2.68 ± 0.18 µM, the “IC75 CAL27” value was determined as 4.00 ± 0.50 µM and the concentration for half-maximal inhibition (IC50) stood at 3.27 ± 0.27 µM. Besides, the “Lactate efflux from vesicles seen by 13C NMR after NaCl pulse and MnCl2” value in data set [10] is “facilitates lactate efflux”. For the same compound, in [7], the “IC25 MCF7” value turned out to be 4.00 ± 1.22 µM, the “IC75 MCF7” value turned out to be 7.91 ± 1.42 µM and the IC50 was 5.58 ± 1.17 µM. Also, the IC50 in [9] was in the range of 3.3 to 7.7 µM.

For `COc1cc(-c2cn(-c3ccc(C(C)(C)C)cc3)nn2)[nH]c1/C=N/C1CCCC1.Cl` [Compound 2, (E)-N-((5-(1-(4-(tert-butyl)phenyl)-1H-1,2,3-triazol-4-yl)-3-methoxy-1H-pyrrol-2-yl)methylene)cyclopentanaminium chloride], in [2], the “IC25 HeLa” value amounted to 11.34 ± 0.38 µM, the “IC75 HeLa” value was 13.77 ± 1.88 µM and the IC50 is 12.5 ± 0.98 µM. The EC50 in data set [13] is 0.016 ± 0.001 µM. Besides, in data set [4], the “IC25 MCF10A” value was 13.62 ± 1.64 µM, the “IC75 MCF10A” value was 25.65 ± 3.97 µM and the IC50 was 18.7 ± 2.55 µM. In [5], the “IC25 CAL27” value was 9.25 ± 2.26 µM, the “IC75 CAL27” value is 12.35 ± 2.40 µM and the IC50 came out at 10.6 ± 2.06 µM. Also, in data set [7], the “IC25 MCF7” value turned out to be 4.04 ± 1.37 µM, the “IC75 MCF7” value amounted to 20.49 ± 3.88 µM and the IC50 was 9.06 ± 2.35 µM. In addition, the IC50 in data set [9] lay within 4.6 to 25.4 µM.

Take `COc1cc(-c2cn(-c3ccc(C(C)(C)C)cc3)nn2)[nH]c1/C=N/CCO.Cl` [Compound 3, (E)-N-((5-(1-(4-(tert-butyl)phenyl)-1H-1,2,3-triazol-4-yl)-3-methoxy-1H-pyrrol-2-yl)methylene)-2-hydroxyethan-1-aminium chloride]: in data set [2], the “IC25 HeLa” value stood at 11.98 ± 0.40 µM, the “IC75 HeLa” value came out at 15.29 ± 1.87 µM and the IC50 is 13.5 ± 1.05 µM. Moreover, the EC50 in data set [13] came out at 8.34 ± 0.431 µM. In [4], the “IC25 MCF10A” value was 18.11 ± 3.23 µM, the “IC75 MCF10A” value amounted to 35.95 ± 4.27 µM and the IC50 turned out to be 25.4 ± 1.61 µM. In addition, in [5], the “IC25 CAL27” value was determined as 14.62 ± 3.20 µM, the “IC75 CAL27” value came out at 20.88 ± 4.45 µM and the IC50 is 17.4 ± 3.31 µM. In addition, in data set [7], the “IC25 MCF7” value was 7.22 ± 0.85 µM, the “IC75 MCF7” value was determined as 34.69 ± 3.11 µM and the IC50 was 15.8 ± 1.14 µM. The IC50 in data set [9] was 4.6 to 25.4 µM.

In the case of `COc1cc(-c2cn(CCO)nn2)[nH]c1/C=N/C12CC3CC(CC(C3)C1)C2.Cl` [Compound 5, N-((E)-(5-(1-(2-Hydroxyethyl)-1H-1,2,3-triazol-4-yl)-3-methoxy-1H-pyrrol-2-yl)methylene)adamantan-1-aminium chloride], in [2], the “IC25 HeLa” value came out at 78.14 ± 3.00 µM, the “IC75 HeLa” value is 93.73 ± 3.71 µM and the IC50 is 85.6 ± 2.94 µM. The “Extra- and intracellular lactate levels in the presence of Syro compared with Syro alone” value in [1] is on record as “no significant differences”. In addition, in data set [4], the “IC25 MCF10A” value is 94.92 ± 5.23 µM, the “IC75 MCF10A” value is above 100 µM and the IC50 was above 100 µM. Moreover, in data set [5], the “IC25 CAL27” value is 86.88 ± 6.79 µM, the “IC75 CAL27” value is above 100 µM and the IC50 was 96 ± 4.79 µM. Besides, in [7], the “IC25 MCF7” value was above 100 µM, the “IC75 MCF7” value is above 100 µM and the IC50 was above 100 µM. Besides, the IC50 in [9] is above 82 µM.

Source of the values: PMC10543179 (iScience, 2023).
